Reference: ChEMBL document CHEMBL4190262, “Tuning of β-glucosidase and α-galactosidase inhibition by generation and in situ screening of a library of pyrrolidine-triazole hybrid molecules” (Eur J Med Chem, 2017)

Experiments:
[1] = molecular target: T1, Lysosomal acid glucosylceramidase (Homo sapiens, UniProt P04062); test: Inhibition of human lysosomal beta-glucocerebrosidase using 4-methylumbelliferyl-beta-D-glucopyranoside as substrate preincubated for 45 mins followed by substrate addition measured after 30 mins by fluorescence spectroscopic method
T1 sequence (P04062 whole entry): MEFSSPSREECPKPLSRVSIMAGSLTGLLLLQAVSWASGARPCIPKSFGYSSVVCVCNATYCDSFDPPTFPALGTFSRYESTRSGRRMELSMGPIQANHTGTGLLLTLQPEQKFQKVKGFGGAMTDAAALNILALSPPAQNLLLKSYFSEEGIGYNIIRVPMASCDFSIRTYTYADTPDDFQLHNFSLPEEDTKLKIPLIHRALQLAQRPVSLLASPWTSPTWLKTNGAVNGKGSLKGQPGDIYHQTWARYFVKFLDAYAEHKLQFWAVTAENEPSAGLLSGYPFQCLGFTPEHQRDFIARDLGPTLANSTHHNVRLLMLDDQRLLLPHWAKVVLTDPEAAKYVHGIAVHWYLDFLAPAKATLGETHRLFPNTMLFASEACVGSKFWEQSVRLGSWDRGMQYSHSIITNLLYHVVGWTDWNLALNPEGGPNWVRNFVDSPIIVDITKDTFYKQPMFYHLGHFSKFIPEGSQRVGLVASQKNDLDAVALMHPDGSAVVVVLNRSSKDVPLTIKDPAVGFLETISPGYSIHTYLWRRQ
Summary of the method: (§1)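 Enzyme in 100 mM McIlvaine buffer pH 5.2 with 0.25% sodium taurocholate and 0.1% Triton X-100, with inhibitor. Preincubated at 0 °C for 45 min, then started with 3 mM 4-methylumbelliferyl glycoside substrate solution and incubated 30 min at 37 °C. Stopped with 400 mM glycine-NaOH pH 10.6. 4-Methylumbelliferone fluorescence read at ex 362/em 450 nm.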

Prunus dulcis [2] = test: Inhibition of almond beta-glucosidase at 1 mM using p-nitrophenyl glycopyranoside preincubated for 5 mins followed by substrate addition measured after 20 mins by visible absorption spectroscopic method relative to control
Summary of the method: (§2)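 Test compound at 1 mM in well. Mix: 0.01–0.5 units/mL enzyme plus 10 mM p-nitrophenyl glycopyranoside (aqueous solution), buffered to the enzyme's optimal pH. Enzyme and inhibitor preincubated 5 min at rt. Substrate then added and incubated 20 min at 37 °C. Stopped with sodium borate (pH 9.8). p-Nitrophenolate read at 405 nm. Duplicates averaged.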

[3] = Selectivity ratio of IC50 for human lysosomal alpha-galactosidase A to IC50 for coffee beans alpha-galactosidase
Alpha-galactosidase A = molecular target: T2, Alpha-galactosidase A (Homo sapiens, UniProt P06280); test: Inhibition of human lysosomal alpha-galactosidase A using 4-methylumbelliferyl-alpha-D-galactopyranoside as substrate preincubated for 45 mins followed by substrate addition measured after 30 mins by fluorescence spectroscopic method; summary of the method: as §1
T2 sequence (P06280 whole entry): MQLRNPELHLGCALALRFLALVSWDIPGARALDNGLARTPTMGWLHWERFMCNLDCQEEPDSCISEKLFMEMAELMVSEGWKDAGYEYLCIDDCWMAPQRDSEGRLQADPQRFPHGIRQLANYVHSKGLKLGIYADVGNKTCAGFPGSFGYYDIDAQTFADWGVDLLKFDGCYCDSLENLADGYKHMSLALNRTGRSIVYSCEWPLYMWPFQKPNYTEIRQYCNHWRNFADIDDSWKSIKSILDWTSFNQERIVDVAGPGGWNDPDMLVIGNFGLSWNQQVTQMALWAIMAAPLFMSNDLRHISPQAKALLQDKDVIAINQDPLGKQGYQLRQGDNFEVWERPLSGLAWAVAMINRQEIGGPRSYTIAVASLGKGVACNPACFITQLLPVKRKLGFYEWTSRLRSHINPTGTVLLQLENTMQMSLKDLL

[4] = Inhibition of bovine liver beta-glucosidase using p-nitrophenyl glycopyranoside preincubated for 5 mins followed by substrate addition measured after 20 mins by visible absorption spectroscopic method; parameters: species or system Bos taurus
Summary of the method: (§3)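 IC50 determined only for compounds giving ≥80% inhibition at 1 mM, read from plots of % inhibition versus inhibitor concentration. p-Nitrophenyl glycopyranoside substrate (10 mM solution) at the enzyme's optimal pH, with 0.01–0.5 units/mL enzyme. 5 min rt preincubation with enzyme, then 20 min at 37 °C. Borate stop (pH 9.8), absorbance at 405 nm. Duplicates averaged.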

[5] = molecular target: Alpha-galactosidase (Coffea arabica) (UniProt Q42656); test: Inhibition of coffee beans alpha-galactosidase at 50 uM using p-nitrophenyl glycopyranoside preincubated for 5 mins followed by substrate addition measured after 20 mins by visible absorption spectroscopic method relative to control
Alpha-galactosidase (Coffea arabica), sequence (Q42656 16-378 limits assumed): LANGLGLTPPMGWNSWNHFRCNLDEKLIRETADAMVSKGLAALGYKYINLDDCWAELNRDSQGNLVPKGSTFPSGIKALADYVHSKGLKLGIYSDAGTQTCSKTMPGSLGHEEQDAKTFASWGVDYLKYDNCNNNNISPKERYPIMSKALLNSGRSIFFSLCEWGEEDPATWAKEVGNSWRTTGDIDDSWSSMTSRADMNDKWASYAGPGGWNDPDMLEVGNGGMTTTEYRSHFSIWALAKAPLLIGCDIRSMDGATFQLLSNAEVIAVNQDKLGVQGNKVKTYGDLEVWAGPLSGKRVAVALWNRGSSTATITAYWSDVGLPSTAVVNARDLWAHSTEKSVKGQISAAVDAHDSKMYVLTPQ
Summary of the method: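 Crude triazoles from in situ CuAAC (ascorbate/CuSO4, 24 h rt, water-diluted) were screened at 50 μM per well, assuming full conversion. Enzyme was coffee bean α-galactosidase at pH 6, 37 °C, with p-nitrophenyl glycoside substrate and 405 nm read-out. Blanks of CuSO4, ascorbate and each alkyne were run.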

Beta-galactosidase = molecular target: T3, Beta-galactosidase (Bos taurus, UniProt Q58D55); test: Inhibition of bovine liver beta-galactosidase using p-nitrophenyl glycopyranoside preincubated for 5 mins followed by substrate addition measured after 20 mins by visible absorption spectroscopic method; summary of the method: as §3
T3 sequence (Q58D55 whole entry): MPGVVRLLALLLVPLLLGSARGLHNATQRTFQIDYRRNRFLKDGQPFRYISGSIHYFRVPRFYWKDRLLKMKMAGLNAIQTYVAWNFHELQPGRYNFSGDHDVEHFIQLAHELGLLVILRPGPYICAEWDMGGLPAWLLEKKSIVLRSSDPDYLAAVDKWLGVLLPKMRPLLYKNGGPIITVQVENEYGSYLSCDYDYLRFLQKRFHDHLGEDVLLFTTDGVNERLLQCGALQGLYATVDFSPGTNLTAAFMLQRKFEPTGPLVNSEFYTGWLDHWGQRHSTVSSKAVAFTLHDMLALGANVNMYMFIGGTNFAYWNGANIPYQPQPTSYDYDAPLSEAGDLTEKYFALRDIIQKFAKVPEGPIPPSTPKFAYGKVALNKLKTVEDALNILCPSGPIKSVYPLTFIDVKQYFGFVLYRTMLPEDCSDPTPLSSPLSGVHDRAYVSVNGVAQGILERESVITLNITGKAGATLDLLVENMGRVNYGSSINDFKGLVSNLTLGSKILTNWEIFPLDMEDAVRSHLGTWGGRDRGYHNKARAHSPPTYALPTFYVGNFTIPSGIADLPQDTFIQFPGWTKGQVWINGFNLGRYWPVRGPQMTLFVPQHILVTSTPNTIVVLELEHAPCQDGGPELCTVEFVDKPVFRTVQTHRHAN

Alpha-galactosidase = Alpha-galactosidase (Coffea arabica, UniProt Q42656); test: Inhibition of coffee beans alpha-galactosidase using p-nitrophenyl glycopyranoside preincubated for 5 mins followed by substrate addition measured after 20 mins by visible absorption spectroscopic method; summary of the method: as §3
Alpha-galactosidase, sequence (Q42656 whole entry): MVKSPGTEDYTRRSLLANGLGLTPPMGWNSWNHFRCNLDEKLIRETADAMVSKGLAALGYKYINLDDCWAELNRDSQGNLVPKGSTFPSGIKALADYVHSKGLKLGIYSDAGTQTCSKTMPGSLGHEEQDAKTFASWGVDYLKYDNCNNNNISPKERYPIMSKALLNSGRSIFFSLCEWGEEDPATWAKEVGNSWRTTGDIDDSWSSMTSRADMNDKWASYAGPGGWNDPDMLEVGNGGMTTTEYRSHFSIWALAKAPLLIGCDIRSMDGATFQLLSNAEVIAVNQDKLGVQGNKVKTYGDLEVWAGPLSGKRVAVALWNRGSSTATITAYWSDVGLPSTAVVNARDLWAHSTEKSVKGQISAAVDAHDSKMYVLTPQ

[6] = molecular target: Alpha-galactosidase (Coffea arabica) (UniProt Q42656); test: Inhibition of coffee beans alpha-galactosidase at 1 mM using p-nitrophenyl glycopyranoside preincubated for 5 mins followed by substrate addition measured after 20 mins by visible absorption spectroscopic method relative to control; summary of the method: as §2
Bos taurus = species on record: Bos taurus; test: Inhibition of bovine liver beta-glucosidase at 1 mM using p-nitrophenyl glycopyranoside preincubated for 5 mins followed by substrate addition measured after 20 mins by visible absorption spectroscopic method relative to control; summary of the method: as §2
[7] = molecular target: T4, Alpha-galactosidase A (Homo sapiens) (UniProt P06280); test: Inhibition of human lysosomal alpha-galactosidase A at 1 mM using 4-methylumbelliferyl-alpha-D-galactopyranoside as substrate preincubated for 45 mins followed by substrate addition measured after 30 mins by fluorescence spectroscopic method relative to control; summary of the method: as §1
T4 sequence (whole entry): T2 sequence (P06280 whole entry)

Prunus dulcis [8] = test: Inhibition of almond beta-glucosidase at 10 uM using p-nitrophenyl glycopyranoside preincubated for 5 mins followed by substrate addition measured after 20 mins by visible absorption spectroscopic method relative to control
Summary of the method: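 Crude click-reaction products screened in situ. Azide (final 15 mM) was reacted with each alkyne using sodium ascorbate/CuSO4 in tBuOH–H2O for 24 h at rt, then diluted with water. Tested at 10 μM per well, assuming quantitative conversion, against almond β-glucosidase at pH 5, 37 °C. p-Nitrophenyl glycoside read-out at 405 nm.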

[9] = Inhibition of almond beta-glucosidase using p-nitrophenyl glycopyranoside preincubated for 5 mins followed by substrate addition measured after 20 mins by visible absorption spectroscopic method; parameters: species or system Prunus dulcis; summary of the method: as §3

Row | IC50 [1] [µM] | inhibition (Prunus dulcis [2]) [%] | Ratio IC50 [3] | IC50 (Alpha-galactosidase A) [µM] | IC50 [4] [µM] | inhibition [5] [%] | IC50 (Beta-galactosidase) [µM] | IC50 (Alpha-galactosidase) [µM] | inhibition [6] [%] | inhibition (Bos taurus) [%] | inhibition [7] [%] | inhibition (Prunus dulcis [8]) [%] | IC50 [9] [µM] | Compound
1 | 31 | < 50 | 10 | 185 | 887 | 67 | 338 | 13 | – | – | – | – | – | COc1ccc(-c2cn(C[C@H]3NC[C@@H](O)[C@H]3O)nn2)cc1
2 | 187 | < 50 | 10 | 159 | 888 | 66 | 268 | 14 | – | – | – | – | – | OCc1ccc(-c2cn(C[C@H]3NC[C@@H](O)[C@H]3O)nn2)cc1
3 | 19 | – | – | – | – | – | 151 | – | < 50 | < 50 | < 50 | 65 | 7 | C[Si](C)(C)Cc1cn(C[C@@H]2NC[C@@H](O)[C@H]2O)nn1
